# Assay results pooled from the literature.
# CDK4 with cyclin D3: Cyclin-dependent kinase 4, with cyclin D3 (CDK4, Homo sapiens, UniProt P11802)
# CDK4 with cyclin D1: Cyclin-dependent kinase 4, with cyclin D1 (CDK4, Homo sapiens, UniProt P11802)
# CDK4: Cyclin-dependent kinase 4 (CDK4, Homo sapiens, UniProt P11802)
target,observed,method,tested at,remaining binding,Structure (SMILES)
CDK4 with cyclin D3,binding,competition with immobilised ligand,1 µM,87%,COc1cnc(Nc2cccc(S(N)(=O)=O)c2)nc1N1CCN(c2ccccc2)C(=O)C1
CDK4 with cyclin D1,binding,,1 µM,51%,CN(C)c1nccc(-c2cnc3ncccn23)n1
CDK4,binding,competition with immobilised ligand,1 µM,100%,O=C(Nc1c[nH]nc1C(=O)NC1CCNCC1)c1cc(F)cc(F)c1
CDK4,cell-free assay,competition with immobilised ligand,1 µM,79.3%,Cc1cc(NC(=O)c2cccc(S(F)(F)(F)(F)F)c2)cc(-n2ccn3nc(-c4cccnc4)cc23)c1
CDK4 with cyclin D1,binding,,1 µM,97%,COc1ccnn2ncc(-c3ccnc(N(C)C)n3)c12
CDK4 with cyclin D3,binding,competition with immobilised ligand,1 µM,0.9%,O=C(c1ccc(Nc2ncc(Cl)c(-c3ccc(Cl)s3)n2)cc1)N1CCC(N2CCCC2)CC1
CDK4 with cyclin D3,binding,,1 µM,76%,C[C@@H]1CCN(c2nccc(-c3cnn4ncccc34)n2)C1
CDK4 with cyclin D1,binding,competition with immobilised ligand,1 µM,0.5%,O=C(NCCCN1CCOCC1)c1ccc(Nc2ncc(Cl)c(-c3ccc(Cl)s3)n2)cc1
CDK4,binding,,1 µM,95%,Cc1cnn2ncc(-c3ccnc(N(C)C)n3)c2c1
CDK4 with cyclin D1,cell-free assay,competition with immobilised ligand,1 µM,94%,CC(=O)N1CCC(c2ccc(C(=O)NC3=NCCN3)cc2C(F)(F)F)CC1
CDK4,binding,competition with immobilised ligand,1 µM,88%,O=C(c1ccc(Nc2nccc(-c3cc4ccccc4s3)n2)cc1)N1CCC(N2CCCC2)CC1
CDK4 with cyclin D3,cell-free assay,competition with immobilised ligand,1 µM,100%,CN(C)CC#Cc1ccc(OCCCc2sc(N3CCc4cccc(C(=O)Nc5nc6ccccc6s5)c4C3)nc2C(=O)O)c(F)c1
CDK4,binding,competition with immobilised ligand,1 µM,84%,Nc1ncc2c(n1)-c1c([nH]c3ccc(C#CC4CC4)cc13)CCCC2
CDK4 with cyclin D1,cell-free assay,competition with immobilised ligand,1 µM,100%,O=C(NC[C@@H]1[C@H]2CN(C(=O)OCc3cc(C(F)(F)F)cc(C(F)(F)F)c3)C[C@@H]12)c1ccc2[nH]nnc2c1
CDK4 with cyclin D3,binding,,1 µM,68%,c1cnn2ncc(-c3ccnc(N4CCC45COC5)n3)c2c1
CDK4 with cyclin D1,cell-free assay,competition with immobilised ligand,1 µM,100%,CS(=O)(=O)NCC[C@H](NC(=O)c1cncc2c1cnn2-c1ccc(F)cc1)c1ccnc(S(C)(=O)=O)c1
CDK4,binding,competition with immobilised ligand,10 µM,100%,c1cncc(-c2cccc(Nc3nccc(NC4CCCCC4)n3)c2)c1
CDK4 with cyclin D3,cell-free assay,competition with immobilised ligand,1 µM,81%,Cc1c(NC(=O)c2cc(C(N)=O)nc3cc(F)ccc23)c(C(F)(F)F)nn1Cc1ccc(C#N)cc1
CDK4 with cyclin D3,binding,competition with immobilised ligand,0.1 µM,68%,C[C@@H](c1ccc(-n2cnc3c(N)ncnc32)cc1)N1CCc2nn(C)c(Cc3ccccc3)c2C1=O
